Active and inactive are the calls of the source. The rule behind the calls is not given here.
Assays:
[1] = system: L5178Y; assay: Cytotoxicity against mouse L5178Y cells assessed as cell growth inhibition at 10 ug/ml measured after 72 hrs by MTT assay; format: functional, cell-based
Outline: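 L5178Y mouse lymphoma cells, MTT read-out relative to untreated controls, compounds at 10 μg/mL. Negative control: medium with 0.1% ethylene glycol monomethyl ether/DMSO; kahalalide F positive control. Three independent experiments, each in triplicate.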

[2] = system: Staphylococcus aureus; assay: Antibacterial activity against Staphylococcus aureus ATCC 29213 by CLSI protocol based broth microdilution method; format: functional
Outline: (§1)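 Serial 2-fold dilutions, DMSO diluted along with compounds; highest concentration tested 64 μg/mL. Moxifloxacin positive control for S. aureus, rifampicin for A. baumanii and P. aeruginosa.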

[3] = system: Acinetobacter baumannii; assay: Antibacterial activity against Acinetobacter baumannii BAA 1605 by CLSI protocol based broth microdilution method; format: functional; outline: as §1
[4] = system: Staphylococcus aureus; assay: Antibacterial activity against Staphylococcus aureus ATCC 700699 by CLSI protocol based broth microdilution method; format: functional; outline: as §1
[5] = system: Mycobacterium tuberculosis; assay: Antibacterial activity against Mycobacterium tuberculosis by CLSI protocol based broth microdilution method; format: functional
Outline: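 Broth microdilution per CLSI guidelines. Serial 2-fold dilutions up to a highest tested concentration of 64 μg/mL, with DMSO diluted along with the compounds. Rifampicin served as positive control.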

[6] = system: Pseudomonas aeruginosa; assay: Antibacterial activity against Pseudomonas aeruginosa 27853 by CLSI protocol based broth microdilution method; format: functional; outline: as §1

| SMILES | Activity [1] | MIC [2] [µM] | MIC [3] [µM] | MIC [4] [µM] | MIC [5] [µM] | MIC [6] [µM] |
| --- | --- | --- | --- | --- | --- | --- |
| O=C1Nc2ccccc2[C@](O)(c2cccc(O)c2)[C@H]1O | inactive | > 100 | > 100 | > 100 | > 100 | > 100 |
| CC(=O)c1cc(C)c(O)c(CC2=C(O)C(CC(=O)O)OC2=O)c1O (racemic) | inactive | > 100 | > 100 | > 100 | > 100 | > 100 |
